Starred links: 1 amine or outer side, 2 acyl side, 3 side chain; linkers in the order of their positions; H or OH if unused. Positions of bridges follow the written chain, without caps; N, C: chain ends. Non-standard residues stand in square brackets, D forms with d. Residues, ends and D or L forms follow the SMILES beside them. hNle(4R-Ph,7-yl) = O=C([C@H](C[C@@H](CCC[*:3])c1ccccc1)N[*:1])[*:2]; X1 = C[C@H](CCC[*:3])C[C@H](N[*:1])C(=O)[*:2]

One data set deals with HEK-293 cells. Briefly: Cell viability. The data set is classed as cell-based. The conditions noted are these: HEK-293 normal cells, 3.12-50 µM, 48 h. The method, boiled down:
(§1)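 MTT viability assay. Cells were seeded at 5 × 10³/well and given the test compound at 3.12, 6.25, 12.5, 25 or 50 µM in serum-free medium for 4 h. Serum was then replaced and cells incubated a further 44 h. MTT (5 mg/mL in PBS) was added for 4 h at 37 °C, 5% CO2, and formazan was dissolved in DMSO. A490 was read. SEM from at least three independent measurements.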

A further data set deals with MDA-231 cells. Briefly: Cell viability. The data set is classed as cell-based. As to conditions: MDA-231 (mutant p53), up to 50 μM, 48 h. The method, boiled down: (§2)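 MTT assay: cells at 5 × 10^3/well were exposed to test compound (3.12, 6.25, 12.5, 25, 50 µM) in serum-free medium for 4 h. Serum was then restored for a further 44 h. MTT (5 mg/mL in PBS) was added for 4 h at 37 °C, 5% CO2. Formazan was dissolved in DMSO and absorbance read at 490 nm. At least three independent measurements, SEM shown.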

For data set [1], the system named is QSG-7701 cells. Briefly: Cell viability. It is filed as cell-based. The conditions noted are these: QSG-7701 normal cells, 3.12-50 µM, 48 h. The method, boiled down: as §1
Data set [2] has as its system p53. Briefly: Western blot of p53 expression, PA-1. The conditions noted are these: PA-1, 40 µM peptide, 48 h. The data set is classed as cell-based, human. The method, boiled down: (§3)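 Cells in 6-well plates were treated 48 h, then lysed in Tris-SDS buffer (pH 6.8). 20 μg protein was run on 10% SDS-PAGE and transferred to nitrocellulose. Blots were probed overnight at 4 °C with rabbit monoclonal anti-p53 (1:500), with pan-actin (1:1000) as reference. Goat secondary antibodies were applied 1 h at room temperature, with chemiluminescent detection.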

A further data set concerns the target T1, MDMX (Homo sapiens, UniProt O15151).
T1 sequence (O15151 1-490): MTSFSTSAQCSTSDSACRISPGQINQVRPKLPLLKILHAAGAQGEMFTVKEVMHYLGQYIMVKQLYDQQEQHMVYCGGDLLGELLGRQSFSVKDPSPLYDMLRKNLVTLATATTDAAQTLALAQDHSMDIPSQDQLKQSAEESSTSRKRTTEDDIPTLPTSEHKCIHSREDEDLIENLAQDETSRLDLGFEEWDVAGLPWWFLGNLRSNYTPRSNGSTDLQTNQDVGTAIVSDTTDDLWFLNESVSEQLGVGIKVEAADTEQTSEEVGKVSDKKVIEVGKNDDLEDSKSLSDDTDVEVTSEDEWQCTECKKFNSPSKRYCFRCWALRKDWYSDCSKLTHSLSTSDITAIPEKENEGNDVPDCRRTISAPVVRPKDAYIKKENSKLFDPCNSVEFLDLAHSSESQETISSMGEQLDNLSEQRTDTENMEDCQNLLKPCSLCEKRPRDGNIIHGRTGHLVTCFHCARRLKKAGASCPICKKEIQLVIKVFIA
Briefly: Fluorescence polarization assay, FITC-labeled peptide with GST-labeled MDMX. The data set is classed as binding. The conditions noted are these: compared within the library. The method, boiled down:
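Fluorescence polarization: FITC-labelled peptide (10 or 20 nM) incubated with MDMX protein in 140 mM NaCl, 50 mM Tris pH 8.0 for 1 h at room temperature. Peptide concentration set from FITC absorbance at 494 nm. Kd obtained by nonlinear regression of dose-response curves.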
A general note: Fluorescence polarisation rises when a labelled molecule tumbles more slowly, as on binding a larger partner.

Data set [3] deals with p53. Briefly: Western blot of p53 expression, MCF-7. The data set is classed as cell-based. The conditions noted are these: MCF-7, 40 µM peptide, 48 h. The method, boiled down:
as §3
(A western blot detects proteins with antibodies after separation by electrophoresis.)

The test system of the next data set is Skov-3 cells. Briefly: Cell viability. It is filed as cell-based. As to conditions: Skov-3 (mutant p53), up to 50 μM, 48 h. The method, boiled down: as §2
Data set [4] can be described thus: Mice voluntary cage-wheel exercise assay. The data set is classed as in vivo. The conditions noted are these: BALB/c mice, 10 mg/kg subcutaneous, 20 days. The method, boiled down: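 BALB/c mice were randomly split into two groups given a single subcutaneous injection of PBS or test compound (10 mg/kg). Voluntary cage-wheel running cycles were recorded over 20 days after injection.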

The target of the next data set is p53-MDM2 binding (Homo sapiens, UniProt Q00987). Briefly: Immunoprecipitation of p53-MDM2 from PA-1 cell lysates, western blotting. The data set is classed as cell-based. The conditions noted are these: PA-1, 40 μM, 4 h, versus DMSO control, 10% FBS. The method, boiled down:
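Exponentially growing PA-1 cells received the test compound or an equal volume of DMSO. Cells were lysed in 50 mM Tris pH 8.0, 150 mM NaCl, 1 mM EDTA, 0.5% NP-40. Extract (500 µg) was precleared 2 h on protein G Sepharose, then incubated with rabbit monoclonal anti-p53 or mouse monoclonal anti-MDM2. Complexes were captured on protein G beads overnight at 4 °C and washed five times in cold lysis buffer. Western blots were probed for p53, MDM2 and pan-actin.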

The next data set can be described thus: Histological analysis. As to conditions: 21 days after injection, compared with PBS-treated mice. It is filed as in vivo. The method, boiled down:
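Tumor, heart, liver, spleen, lung, kidney and brain were harvested 21 days after injection. Tissue sections were stained with hematoxylin and eosin and examined for histological changes.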

In data set [5] the test system is PA-1 cells. Briefly: Cellular uptake of FITC-labelled peptides, confocal microscopy and FACS, PA-1. The data set is classed as cell-based, human. As to conditions: 37°C, 2 h.
The subject of another data set is caspase-3. Briefly: Caspase-3 activity assay, PA-1. It is filed as cell-based, human. The method, boiled down:
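Apoptosis in PA-1 cells was read as caspase-3 activity after exposing the cells to a caspase-3-specific substrate.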

Another data set concerns MCF-7 cells. Briefly: Cellular uptake of FITC-labelled peptides, confocal microscopy, MCF-7. It is filed as cell-based. As to conditions: MCF-7, FITC-labeled peptide, 37°C, 2 h. The method, boiled down: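 Cells in DMEM + 10% FBS (50000/well) were grown 1 day to ~80% adherence. FITC-labelled peptide (1 mM DMSO stock) was added to 5 µM final at 37 °C. Cells were washed 3× in PBS, fixed in 4% formaldehyde for 10 min, stained with DAPI 1 μg/mL for 5 min, and imaged by confocal microscopy. PA-1 uptake was also quantified by flow cytometry.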

Data set [6] has as its system QSG-7701 cells. Briefly: Cell cycle analysis by PI staining and flow cytometry, QSG-7701. The data set is classed as cell-based. As to conditions: QSG-7701, 48 h, PI staining. On the technique in general: Flow cytometry measures light scatter and fluorescence of single cells or particles in a stream.
The subject of data set [7] is PA-1 cells. Briefly: Annexin-V/PI apoptosis assay, PA-1. It is filed as cell-based, human. The conditions noted are these: PA-1, 40 μM peptides or 5 μM nutlin-3a, 48 h. The method, boiled down:
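Exposed PA-1 cells were stained with Annexin-V/PI. Apoptotic cells were counted as the sum of quadrants Q1+Q2+Q3 and reported as a ratio of total cells.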

Data set [8] deals with PA-1 cells. Briefly: Cell cycle analysis by PI staining and flow cytometry, PA-1. It is filed as cell-based, human. As to conditions: PA-1, 40 μM peptides or 5 μM nutlin-3a, 48 h.
Another data set concerns sox2 and foxA2 genes. Briefly: RT-qPCR of stemness and differentiation genes, PA-1. It is filed as cell-based, human. As to conditions: PA-1, 40 µM, 48 h. The method, boiled down: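 Exponentially growing PA-1 cells were seeded in 6-well plates and treated 48 h with 40 µM peptide; nutlin-3a at 1 µM was the comparator. mRNA was quantified by real-time qPCR and expressed as fold increase. Triplicates from three independent experiments, SEM shown.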

For data set [9], the system named is p53. Briefly: p53 accumulation kinetics in HCT-116 Venus knock-in cell line. As to conditions: HCT-116 p53-VKI; PhR 40 µM; nutlin-3a 0.5 or 5 µM (Fig. S9 legend). It is filed as cell-based.
The next data set has as its system PA-1 xenograft. Briefly: Antitumor efficacy in PA-1 human xenograft model. The data set is classed as in vivo, mice. The conditions noted are these: for mice that died during the treatment period: 21 days of treatment. The method, boiled down: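 Female athymic nude mice (BALB/c nu, 6 weeks) received 1 × 10^7 PA-1 cells in DMEM subcutaneously in the lower flank. After 10-15 days, mice with 100-150 mm3 tumors were randomized into 3 groups of 5-6. Test compound at 10 mg/kg, or PBS as negative control, was injected intratumorally every 2 days from day 0 for 21 days. Mice were followed a further 24 days; survival plotted as Kaplan-Meier curves.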

In a further data set the test system is p53 and p21. Briefly: Immunohistochemistry of tumor tissues. It is filed as in vivo, mice. As to conditions: PA-1 xenograft tumor tissue, 10 mg/kg.
Where [10] appears, read: PA-1 xenograft, 10 mg/kg every other day.

p53-MDM2 binding, sequence (Q00987 whole entry): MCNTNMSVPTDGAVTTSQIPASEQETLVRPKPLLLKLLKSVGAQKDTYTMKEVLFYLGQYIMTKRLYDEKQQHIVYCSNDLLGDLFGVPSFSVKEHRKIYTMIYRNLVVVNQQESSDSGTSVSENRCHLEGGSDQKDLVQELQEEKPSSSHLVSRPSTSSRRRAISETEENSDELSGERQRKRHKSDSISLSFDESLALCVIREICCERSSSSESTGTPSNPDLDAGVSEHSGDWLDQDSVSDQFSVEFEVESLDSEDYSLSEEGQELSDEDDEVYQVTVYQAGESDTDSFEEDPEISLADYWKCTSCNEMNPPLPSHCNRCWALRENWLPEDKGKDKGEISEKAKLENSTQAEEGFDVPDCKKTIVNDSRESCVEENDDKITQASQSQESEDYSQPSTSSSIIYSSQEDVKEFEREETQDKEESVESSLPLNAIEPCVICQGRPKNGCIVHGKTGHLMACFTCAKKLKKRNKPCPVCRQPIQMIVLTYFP

On to `CC(=O)N[C@@H](CC(C)C)C(=O)N[C@H](C(=O)N[C@@H](Cc1ccccc1)C(=O)N[C@H]1CSCCC[C@@H](C)C[C@@H](C(=O)N[C@@H](CCC(N)=O)C(=O)N[C@@H](CC(C)C)C(=O)N[C@H](C(=O)N[C@@H](CO)C(N)=O)[C@@H](C)O)NC(=O)[C@H](Cc2c[nH]c3ccccc23)NC(=O)[C@H](Cc2ccc(O)cc2)NC(=O)[C@H](Cc2c[nH]cn2)NC1=O)[C@@H](C)O` [MeR] (Ac-LTFCHYW[X1]QLTS-NH2; thioether 4-8; N-terminus assumed), for which the “effect on cell growth and proliferation” value in the data set on HEK-293 cells was “little effect on the cell growth and proliferation”; in the data set on QSG-7701 cells [1], “little effect on the cell growth and proliferation”. Also, the “effect on cell viability” value in the data set with MDA-231 cells and with Skov-3 cells was “Negligible effects” throughout. In addition, the “p53 expression (western blot)” value with p53 [2] and with p53 [3] was “upregulated” throughout. The “binding ability toward MDMX” value on MDMX was “highest binding abilities”.
For `CC(=O)N[C@@H](CC(C)C)C(=O)N[C@H](C(=O)N[C@@H](Cc1ccccc1)C(=O)N[C@H]1CSCCC[C@@H](c2ccccc2)C[C@@H](C(=O)N[C@@H](CCC(N)=O)C(=O)N[C@@H](CC(C)C)C(=O)N[C@H](C(=O)N[C@@H](CO)C(N)=O)[C@@H](C)O)NC(=O)[C@H](Cc2c[nH]c3ccccc23)NC(=O)[C@H](Cc2ccc(O)cc2)NC(=O)[C@H](Cc2c[nH]cn2)NC1=O)[C@@H](C)O` [PhR] (Ac-LTFCHYW[hNle(4R-Ph,7-yl)]QLTS-NH2; thioether 4-8; N-terminus assumed), in [4], the “voluntary running cycles versus PBS group” value is “no significant differences”. Besides, at p53-MDM2 binding, the “MDM2 protein bound to p53 (IP and western blotting)” value is “substantial reduction of MDM2 protein bound to p53”. Moreover, the “effect on cell growth and proliferation” value with HEK-293 cells was “little effect on the cell growth and proliferation”; with QSG-7701 cells [1], “little effect on the cell growth and proliferation”. Moreover, the “histological changes of major organs (H&E)” value in the data set “Histological analysis” is reported as “no signs of organ lesions”. Also, the “cellular uptake, comparison” value was “higher cellular uptake than MeR” with PA-1 cells [5] (PA-1, 5 µM FITC-labelled peptide, confocal and flow cytometry); “higher cellular uptake than MeR” with MCF-7 cells. In the data set on PA-1 cells [5] (PA-1, 5 uM, live cells), the “internalization, live cell confocal imaging” value was “internalized into the cells both in the cytoplasm and nucleus”. The “effect on cell viability” value with MDA-231 cells and with Skov-3 cells was “Negligible effects” each time. Moreover, the “apoptosis by caspase-3 activity” value with caspase-3 (PA-1, dose ladder) is reported as “dose-dependent apoptosis”. For the same compound, the “cell-cycle arrest in normal cell line” value in the data set on QSG-7701 cells [6] is “did not induce cell cycle arrest”. For the same compound, in the data set on PA-1 cells [7], the “apoptotic effect (Annexin-V/PI)” value is “more pronounced in PA-1 than those of MeR and nutlin-3a”. Besides, the cell-cycle arrest entry with PA-1 cells [8] was “more effective in inducing cell-cycle arrest in the G2/M phase than MeR and nutlin-3a”. The “expression of differentiation gene foxA2 (qPCR)” value in the data set with sox2 and foxA2 genes is given as “upregulation”. Moreover, the “expression of stemness gene sox2 (qPCR)” value in the data set with sox2 and foxA2 genes is listed as “significant downregulation”. Moreover, in the data set with p53 [9], the “time to highest levels of p53 and p21” value is 12 h. Moreover, the “mice that died during the treatment period” value with PA-1 xenograft (setting [10]) is on record as “no mice died”. In addition, the “survival (Kaplan-Meier)” value in the data set on PA-1 xenograft (treated for 21 days and raised for another 24 days post treatment) is recorded as “able to prolong the lives of the mice”. Besides, the “p53 expression (western blot)” value with p53 [2] and in the data set on p53 [3] was “upregulated” in each case. Moreover, the “p53 and p21 expression in tumor tissues (immunohistochemistry)” value in the data set with p53 and p21 was “higher expression levels of p53 and p21”. For the same compound, the “binding ability toward MDMX” value at MDMX is recorded as “highest binding abilities”.
As to `COc1ccc(C2=N[C@@H](c3ccc(Cl)cc3)[C@@H](c3ccc(Cl)cc3)N2C(=O)N2CCNC(=O)C2)c(OC(C)C)c1` [nutlin-3a], the “apoptosis by caspase-3 activity” value in the data set on caspase-3 (PA-1, at a low dose) is listed as “minimal apoptosis”. The caspase-3 activity result in the data set with caspase-3 (PA-1, at higher doses (>5 μM)) was “no caspase-3 activity was detected”. In addition, the “time to highest levels of p53 and p21” value with p53 [9] was 48 h. For the same compound, in the data set with PA-1 xenograft (setting [10]), the “mice death in the first week of treatment” value came to 20% and the “mice that died during the treatment period” value is on record as “three in ten”. Besides, in the data set on PA-1 xenograft (PA-1 xenograft, athymic nude mice, 10 mg/kg every other day, intratumoral injection, 3 weeks), the “tumor growth inhibition (TGI)” value stood at 30%.

Values taken from publication PMC5695149 (Theranostics, 2017).
